# MC4R ag barr: human MC4R agonism via beta-arrestin | P32245 | U2OS MC4R beta-arrestin complementation, luminescence; percent of melanotan II response, DMSO zero | activation, % at 8.9 µM | actives 0.98% (n = 360,000) | AID 540308;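 active = activation above a per-plate cutoff, the mean activation of sample wells on that plate plus 3 SD, cut at about 8% in these data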
# MC4R antagonist: blocks human MC4R cAMP signaling; AID 540295; inhibition, % at 6.5 µM; MC4R-expressing cells, MTII-stimulated cAMP, LANCE TR-FRET; P32245; actives 0.48% (n = 360,000);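 active = inhibition above its plate's cutoff, the mean of tested wells on that plate plus 3 SD, cut at about 29% in these data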
#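 System: U2OS cells stably expressing human melanocortin 4 receptor (MC4R). Reagent: Melanotan II challenge after compound preincubation. Doses: 6.5 µM. Times: 30-min compound, 1-h challenge, 1-h detection, room temperature. Measured by: TR-FRET with Eu-cAMP and labeled anti-cAMP, 671 nm. Replicates: singlicate.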
# NTR1 ag: agonists of human neurotensin receptor NTR1. NTR1-U2OS beta-arrestin-GFP spot imaging, agonist mode. activation, % at 20 µM. actives 0.17% (n = 330,000). AID 493036;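 active = activation at or above 40% of the spot to cytoplasm intensity ratio, with at least 20 cells analyzed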
# HTR2A ag: activates the mouse 5-HT2A serotonin receptor; CHO-K1 mHTR2A beta-arrestin complementation, luminescence; percent of 30 µM serotonin response; activation, % at 7.6 µM; actives 0.66% (n = 360,000); P35363;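 active = activation above a run cutoff, the mean activation of all tested compounds plus 3 SD, cut at about 14% in these data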
# PREPL inhibitor: inhibits the human prolyl oligopeptidase-like enzyme | recombinant PREPL, fluorescence polarization activity-based probe | inhibition, % at 5.96 µM | actives 0.68% (n = 320,000); in the data active = inhibition above about 43%
# Lipid droplet: hepatic lipid droplet formation modulation; AML12 mouse hepatocytes, oleate lipid droplets, BODIPY imaging; inhibition, % at 6.5 µM; actives 0.4% (n = 240,000); AID 1656;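 active = lipid droplet intensity inhibited by at least 50%, with more than 500 cells counted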
#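 Material: mouse AML12 hepatocyte cell line, fixed after treatment; Timing: compound with oleate, overnight; Technique: high-content imaging of BODIPY-stained droplets and DAPI nuclei; Probe or stimulus: oleate, 100 µM final; Dosing: compound at 6.5 µM only.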
# MOR ag counter: activates human mu opioid receptor in HTR2A counterscreen; shares compounds with HTR2A ag; U2OS OPRM1 beta-arrestin PathHunter, luminescence; DMSO 0%, DAMGO 9.3 µM 100%; activation, % at 9.3 µM; actives 5.3% (n = 2,300);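 active = mean activation above the mean of DMSO-only wells plus 3 SD, cut at about 0.5% in these data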
# Target sequence (P35372 whole entry, looked up): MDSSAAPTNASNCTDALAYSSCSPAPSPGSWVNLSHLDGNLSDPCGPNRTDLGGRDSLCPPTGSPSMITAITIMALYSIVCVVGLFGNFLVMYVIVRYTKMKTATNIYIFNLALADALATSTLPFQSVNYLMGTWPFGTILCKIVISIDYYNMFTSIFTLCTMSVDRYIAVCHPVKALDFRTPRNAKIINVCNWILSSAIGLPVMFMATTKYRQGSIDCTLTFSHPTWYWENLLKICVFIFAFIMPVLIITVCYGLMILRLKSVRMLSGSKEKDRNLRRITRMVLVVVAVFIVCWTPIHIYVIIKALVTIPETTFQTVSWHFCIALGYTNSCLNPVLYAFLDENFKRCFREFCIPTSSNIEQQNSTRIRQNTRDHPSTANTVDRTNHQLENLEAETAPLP
# HTR2A ag conf: mouse HTR2A agonism confirmed; CHO-K1 PathHunter beta-arrestin recruitment, luminescence; DMSO 0%, 30 µM serotonin 100%; actives 19% (n = 2,300); shares compounds with HTR2A ag; activation, % at 7.6 µM;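 active = mean activation across triplicates above the hit threshold derived in the original primary screen, cut at about 15% in these data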
# Numbers stand for hits; . = inactive; / = no result shown; ! = not confirmed by another sample. Shown are actives, neighbours in structure and some others; about 2.7% of the full set was active somewhere.
SMILES,MC4R ag barr,MC4R antagonist,NTR1 ag,HTR2A ag,PREPL inhibitor,Lipid droplet,MOR ag counter,HTR2A ag conf
CC1CCCN(C(=O)CSCC(=O)Nc2nc(-c3cccs3)cs2)C1 (stereo unspecified),.,.,.,15,.,/,.,.
O=C1CC(N2CCN(Cc3ccccc3)CC2)C(=O)N1 (stereo unspecified),.,.,.,.,.,.,/,/
Cc1cc(CNC(=O)c2cccc(OC3CCN(S(=O)(=O)N(C)C)CC3)c2)on1,.,.,.,15,.,.,.,.
Nc1ncnc(N)c1N=Nc1ccccc1,.,.,.,21,/,.,.,.
COc1ccc(CN2CCNC(=O)C2CC(=O)NCC2CCOCC2)cc1C (stereo unspecified),.,.,.,.,/,.,/,/
O=C(C1CC(=O)N(c2ccc3c(c2)OCCO3)C1)N1CCN(S(=O)(=O)c2ccccc2F)CC1 (stereo unspecified),.,.,/,18.1,/,/,.,.
CCC(=O)Nc1sc(C(=O)Nc2ccccc2F)c(C)c1C(=O)OC,.,.,.,.,.,.,/,/
Cc1ccc(Nc2ncnc(N)n2)cc1,.,.,.,23,.,.,.,.
C=CCN1C(=O)C(Cc2ccc(OC)cc2)S/C1=N/N=C/c1ccco1 (stereo unspecified),.,.,.,.,.,.,/,/
C(=C\c1ccccc1)/CN1CCN(C(c2nnnn2-c2ccc3c(c2)OCCO3)C2CC2)CC1 (stereo unspecified),/,/,/,15,/,/,.,51
O=C(SCC(O)C(O)CS)c1cccs1 (stereo unspecified),.,.,.,.,.,.,/,/
CCNc1nc(OC)nc(Oc2ccc(=O)n(-c3ccccc3)n2)n1,.,.,.,18,.,.,.,.
CCCn1c(SCc2nc(-c3cccs3)no2)nnc1-c1ccncc1,.,.,.,.,.,.,/,/
CC(C)N(C(=O)[C@H]1C[C@H](CC(=O)NCCCn2ccnc2)C(=O)N2CCc3c([nH]c4ccc(Cl)cc34)[C@]12C)C(C)C,.,.,.,.,/,/,/,/
C=CCOc1ccc(Br)cc1/C=C1/SC(=Nc2ccc(C(=O)O)cc2)NC1=O,.,.,/,.,/,.,/,/
Cn1c(N)c(C(=O)/C=C/c2ccccc2)c(=O)[nH]c1=O,.,.,.,26,.,.,.,.
CCOC(=O)C1CCN(S(=O)(=O)c2cn(C)c(=O)n(C)c2=O)CC1,.,.,.,.,.,.,/,/
Cc1cc(CNC(=O)COc2ccc(F)cc2)c2ccccc2n1,.,.,.,.,.,.,/,/
O=C(CC1CS(=O)(=O)CC1CC(=O)Oc1ccccc1F)Oc1ccccc1F (stereo unspecified),.,.,.,16,.,.,.,.
Cc1cc(C)c(OCC(=O)NCC2COc3ccccc3O2)c(C)c1 (stereo unspecified),.,.,.,24.2,.,/,.,16.6
O=C(NC1CCCCC1)C(c1ccncc1)N(C(=O)c1csnn1)c1ccc(F)cc1 (stereo unspecified),.,.,.,.,.,.,/,/
CCOCCCNC(=O)C(c1ccc(C)cc1)N(Cc1cccs1)C(=O)CNC(C)=O (stereo unspecified),.,.,.,.,.,.,/,/
Cc1c(C)n(CC(O)CN2C(=O)c3ccccc3S2(=O)=O)c2ccccc12 (stereo unspecified),.,.,.,.,.,.,/,/
O=C(Nc1ccccc1C(=O)Nc1nnc(C(F)(F)F)s1)c1ccccc1,.,.,.,14,.,.,.,.
CNC(=O)Oc1ccc2c(c1)[C@]1(C)CCN(C)[C@@H]1N2C,.,.,.,20!,.,.,.,.
CC(C)C[C@H]1CN=C(N(C)C)N1CC(C)C,.,.,.,24,.,/,.,.
Nc1ccc(N2CCN(c3ccc(Cl)c(Cl)c3)CC2)cc1,.,.,.,34.6,.,.,.,.

# Compound activity from PubChem.
